OX1R antag-1: OX1R (human) antagonism; OX1R-expressing cells, FRET antagonist read-out; inhibition, % at 6.6 µM; 330,000 compounds, 1.8% hits; in the data active = inhibition mostly above about 38%, no sharp cut-off; inactive = mostly below about 40%;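 also: 0% = agonist challenge alone and 100% = reference antagonist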
Target sequence (O43613 whole entry, looked up): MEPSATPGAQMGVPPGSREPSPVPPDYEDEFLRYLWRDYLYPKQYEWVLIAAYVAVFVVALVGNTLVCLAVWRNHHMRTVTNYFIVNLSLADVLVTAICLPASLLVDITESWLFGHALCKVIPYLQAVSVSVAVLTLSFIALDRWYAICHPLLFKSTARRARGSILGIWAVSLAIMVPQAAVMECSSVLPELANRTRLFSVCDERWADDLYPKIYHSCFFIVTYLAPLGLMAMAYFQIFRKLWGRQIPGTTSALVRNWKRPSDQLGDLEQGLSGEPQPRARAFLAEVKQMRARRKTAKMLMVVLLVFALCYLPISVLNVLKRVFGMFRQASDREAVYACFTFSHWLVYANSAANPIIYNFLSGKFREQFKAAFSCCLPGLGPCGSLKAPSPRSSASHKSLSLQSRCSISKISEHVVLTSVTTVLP
TAAR1 agonist: agonists of human TAAR1; CHO RD-HGA16 TAAR1, Fluo-8 calcium fluorescence; vehicle wells 0%, saturating PEA agonist 100%; activation, % at 3 µM; 360,000 compounds, 0.99% hits; AID 624467;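 active = activation above the mean activation of all test compounds in the run plus 3 SD, cut at about 38% in these data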
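System: CHO-derived RD-HGA16 cells with stable Gα16 and human TAAR1. Times: 17-24 h plating, Fluo-8 75 min 37 °C, 30 min RT. Measured by: calcium-sensitive Fluo-8 signal, excitation 470-495, emission 515-575 nm. Read-out basis: % activation relative to PEA EC100 response. Control set: DMSO and PEA EC100. Repeats: no replicates (n 1).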
OX1R antag-2: human HCRTR1 antagonism. CHO/OX1R cells, Fluo-8 calcium fluorescence, orexin A. inhibition, % at 5 µM. 330,000 compounds, 0.43% hits. O43613;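 active = inhibition above its plate's threshold, mean inhibition of all tested compounds on the plate plus 3 SD, cut at about 37% in these data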;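 also: 0% = orexin A challenge wells and 100% = SB-334867-A antagonist wells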
CHO parental Ca: counter-screen for OX1R antagonists: effect in parental CHO cells; inhibition, % at 5.6 µM; 330,000 compounds, 0.63% hits; parental CHO-K1, ATP-induced calcium, Fluo-8 fluorescence;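 active = inhibition above that plate's mean sample inhibition plus 3 SD, cut at about 26% in these data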;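 also: 0% = ATP-challenged DMSO wells and 100% = DMSO wells without ATP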
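Material – parental CHO cells · Reagent – ATP stimulus · Compound – single nominal dose of 5.6 µM per compound · Detection – Fluo-8 fluorescence · Read-out basis – percent inhibition of calcium signal · Controls – ATP-challenged DMSO wells low, unchallenged DMSO wells high · Repeats – no replicates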
TAAR1 antagonist: antagonists of human TAAR1; Q96RJ0; CHO RD-HGA16 TAAR1, Fluo-8 calcium fluorescence, antagonist; inhibition, % at 3 µM; 360,000 compounds, 1.5% hits; AID 624466;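 active = inhibition above a per-plate cutoff, the mean inhibition of test compounds on that plate plus 3 SD, cut at about 49% in these data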;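 also: 0% = DMSO plus EC80 beta-PEA response and 100% = DMSO alone without agonist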
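Test system – hTAAR1-expressing CHO RD-HGA16 cells, Gα16-coupled · Reagent – β-PEA at EC80 concentration, post-compound challenge · Compound dosing – 3 µM, single point · Timing – 140 s kinetic read after compound, 140 s after agonist · Detection – Fluo-8 intracellular calcium dye fluorescence, real-time kinetic reads · Control set – DMSO and EC80 PEA controls · Repeats – n of 1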
* marks the source's active call; other numbers are inactive results. Most compounds without a hit are left out; they make up all but 3.9% or so of the library.

What do the screens show for `COc1ccc(Cc2nnc(NC(=O)c3cccc([N+](=O)[O-])c3C)s2)cc1`?
OX1R antag-1: 5.9; TAAR1 agonist: 60.9*; OX1R antag-2: -0.9; CHO parental Ca: 11.8; TAAR1 antagonist: -1.1

How did CC1(NC(=O)Cc2c(F)cccc2Cl)CCS(=O)(=O)C1 (centres undefined) do in these assays?
OX1R antag-1: -0.1; TAAR1 agonist: 7.7; OX1R antag-2: 6.3; CHO parental Ca: 0.9; TAAR1 antagonist: -24.1

Results for O=C1C(C=Nc2ccccc2O)=C(O)c2ccccc21 ?
OX1R antag-1: 59.1*; TAAR1 agonist: 7.6; OX1R antag-2: 6.3; CHO parental Ca: -16.6; TAAR1 antagonist: 18.2

Results for c1ccc(-c2nnc(N3CCN(c4ccccn4)CC3)c3ccccc23)cc1 ?
OX1R antag-1: 14.2; TAAR1 agonist: 3.9; OX1R antag-2: -29.8; CHO parental Ca: -20.2; TAAR1 antagonist: 49.7*

What do the screens show for `CC(C)(C)c1ccccc1NC(=O)Nc1nc(C(N)c2ccccc2Cl)cs1` (centres undefined)?
TAAR1 agonist: 44.2*; TAAR1 antagonist: 1.7

How did O=C(c1ccc([N+](=O)[O-])s1)N1CCCc2ccccc21 do in these assays?
OX1R antag-1: 67.4*; TAAR1 agonist: -6.2; OX1R antag-2: -6.5; CHO parental Ca: -8.6; TAAR1 antagonist: 17.7

What do the screens show for `N#CC1=C(N)N2C(=C(C#N)C13CCCCC3)SC1CCCCC12O` (centres undefined)?
OX1R antag-1: 5.1; TAAR1 agonist: 19.6; OX1R antag-2: 14.1; CHO parental Ca: 33.1*; TAAR1 antagonist: 36.6

What do the screens show for `Cc1ccc(C(=O)N2CCC[C@@H]2C(=O)N2CCC[C@H]2C(=O)NCc2ccccc2)cc1`?
TAAR1 agonist: -2.4; TAAR1 antagonist: -1.7

Results for COc1ccc(S(=O)(=O)N2CCOCC2)cc1NC(=O)CSc1nnc2ccccn12 ?
OX1R antag-1: 20.3; OX1R antag-2: 5.1; CHO parental Ca: -1.5

How did COc1ccc(OC)c(N(CC(=O)NCCSCc2ccco2)S(=O)(=O)c2ccccc2)c1 do in these assays?
OX1R antag-1: 50.7*; TAAR1 agonist: 9.8; OX1R antag-2: -2.5; CHO parental Ca: -15.4; TAAR1 antagonist: 32.1

How did OC[C@@H]1CN(CCN2CCOCC2)C[C@H](n2cnc3c(NCc4ccc(F)cc4)ncnc32)O1 do in these assays?
TAAR1 agonist: 1.1; TAAR1 antagonist: -1.9

What do the screens show for `Cn1c(-c2cccc(Br)c2)cnc1NCc1ccccc1O`?
TAAR1 agonist: 0.8; TAAR1 antagonist: 29.0

How did Cc1ccn2c(CNCCn3cccn3)c(C(=O)N3CCCCCC3)nc2c1 do in these assays?
OX1R antag-1: 5.1; TAAR1 agonist: 28.2; OX1R antag-2: -3.7; CHO parental Ca: -19.6; TAAR1 antagonist: 2.2

Results for COc1ccc(C2=NOC(C(=O)NCc3ccccn3)C2)cc1 (centres undefined) ?
OX1R antag-1: 23.3; TAAR1 agonist: 1.1; OX1R antag-2: -21.5; CHO parental Ca: -6.3; TAAR1 antagonist: 7.7

How did O=C(NC[C@@H]1CCCO1)c1cccc2c1C(=O)c1ccc(Cl)cc1S2(=O)=O do in these assays?
OX1R antag-1: 44.9*; TAAR1 agonist: 7.1; OX1R antag-2: -11.9; CHO parental Ca: -11.6; TAAR1 antagonist: 25.6

Results for COC(=O)C1=C(C)N(Cc2ccccc2C(F)(F)F)C(=NCc2ccc(OC)cc2)NC1c1ccc(F)cc1 (centres undefined) ?
TAAR1 agonist: 16.6; TAAR1 antagonist: -12.3

Results for O=C(CCc1ccccc1Cl)NC1CCCN(c2ccc(C(F)(F)F)cn2)C1 (centres undefined) ?
OX1R antag-1: 16.9; TAAR1 agonist: -0.2; OX1R antag-2: -9.7; CHO parental Ca: -23.0; TAAR1 antagonist: -10.5

What do the screens show for `CC(=O)/C=C1\N(C)c2ccc(C)cc2C1(C)C`?
OX1R antag-1: 22.3; TAAR1 agonist: -1.5; OX1R antag-2: 6.3; CHO parental Ca: 38.1*; TAAR1 antagonist: -1.0

Results for CCCc1c(-c2ccc(Cl)cc2)ncn1Cc1ccccc1OC ?
TAAR1 agonist: 3.7; TAAR1 antagonist: -1.7

What do the screens show for `CC(=O)c1cccc(NC(=O)c2ccc(NC(=O)CCS(=O)(=O)c3cccs3)cc2)c1`?
OX1R antag-1: 3.8; TAAR1 agonist: 8.3; OX1R antag-2: -20.1; CHO parental Ca: -18.4; TAAR1 antagonist: 51.5*

Results for O=S1(=O)CC(N2CC=CC2)CN1Cc1cn(Cc2ccc(Cl)cc2)nn1 (centres undefined) ?
TAAR1 agonist: 0.9; TAAR1 antagonist: -17.6

Results for CCn1nc(C)c(CNC(=O)CCc2nnc(-c3ccc(C(C)=O)s3)o2)c1C ?
OX1R antag-1: 63.3*; TAAR1 agonist: 5.6; OX1R antag-2: -16.8; CHO parental Ca: -10.5; TAAR1 antagonist: 5.4

What do the screens show for `Cc1csc(-c2ccc3cc(Cl)cc(Cl)c3n2)n1`?
TAAR1 agonist: 1.9; TAAR1 antagonist: -10.4

How did O=C1[C@@H]2[C@H](C(=O)N1C[C@@H](COCc1ccccc1)Oc1cccc3c1S(=O)(=O)N(CCc1ccc(F)cc1)C[C@H](COCc1ccccc1)O3)[C@@H]1C=C[C@H]2C1 do in these assays?
TAAR1 agonist: 2.9; TAAR1 antagonist: -6.8

How did COc1cccc(N2CCN(c3ncnc4c3[nH]c3ccccc34)CC2C)c1 (centres undefined) do in these assays?
OX1R antag-1: 112.2*; TAAR1 agonist: 16.3; OX1R antag-2: 91.1*; CHO parental Ca: 89.0*; TAAR1 antagonist: 88.8*

How did COc1cccc(-c2nn(-c3ccc(C)cc3)cc2C(=O)N2CCc3cc(OC)c(OC)cc3C2)c1 do in these assays?
OX1R antag-1: 46.4*; TAAR1 agonist: 7.4; OX1R antag-2: 26.5; CHO parental Ca: -25.3; TAAR1 antagonist: 62.6*

How did CC(C)CC(N)c1csc(NC(=O)c2cc(C(C)(C)C)nn2Cc2ccccc2)n1 (centres undefined) do in these assays?
TAAR1 agonist: 35.3; TAAR1 antagonist: 12.3

Results for O=C(Nc1ccc(N2CCCC(O)C2)cc1)c1snc2c(=O)[nH]cnc12 (centres undefined) ?
OX1R antag-1: 39.6*; TAAR1 agonist: 4.2; OX1R antag-2: -4.6; CHO parental Ca: -0.2; TAAR1 antagonist: -5.7

Results for C/C(CC(=O)Nc1ccc([N+](=O)[O-])cc1)=N\NC(=O)c1ccccc1[N+](=O)[O-] ?
OX1R antag-1: 1.6; TAAR1 agonist: 0.7; OX1R antag-2: 31.9; CHO parental Ca: 32.0*; TAAR1 antagonist: -24.0

Results for COC(=O)[C@]12CCCCC=C1N(CCc1ccc(OC)c(OC)c1)C(=O)[C@H](CC(=O)NCc1cccc(C(F)(F)F)c1)C2 ?
TAAR1 agonist: 4.8; TAAR1 antagonist: 48.7*

What do the screens show for `C=CCC[C@H](Cc1ccc(F)cc1)C(=O)O[C@H](CNC(=O)[C@@H](CC=C)CC(=O)N(CCO)Cc1ccccc1)c1ccccc1`?
OX1R antag-1: 9.7; TAAR1 agonist: 7.9; OX1R antag-2: 21.4; CHO parental Ca: -7.2; TAAR1 antagonist: 55.8*

How did CCCCCCSc1ccc(-c2nc3ccc(C)cn3c2NCc2ccccc2)cc1OC do in these assays?
OX1R antag-1: 31.9; TAAR1 agonist: -1.5; OX1R antag-2: -54.6; CHO parental Ca: -23.0; TAAR1 antagonist: 2.5
